Reference: ChEMBL document CHEMBL3244256 (J Med Chem, 1979)

Experiments:
[1] = Toxicity ip dosed whole-body gamma-irradiated mouse compound administered 30 mins prior irradiation; assay type: organism-based; conditions: in vivo
Mus musculus [2] = assay: Antiradiation activity in ip dosed whole-body gamma-irradiated mouse assessed as increase in mouse survival rate compound administered 30 mins prior irradiation; assay type: functional; conditions: light or radiation study, read-out: MED
In short: (§1)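 Mice were dosed ip or po with compound in water, or in physiological saline containing 0.3% methylcellulose and 0.1% Tween 80, usually at pH 5–7. Dosing came 15, 30 or 60 min before whole-body ¹³⁷Cs γ irradiation (141.5 rd/min; 849 rd for most compounds). The dose reported is the lowest giving the highest survival rate. Read-out was % survival at 30 days.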

Mus musculus [3] = assay: Antiradiation activity in ip dosed whole-body gamma-irradiated mouse assessed as mouse survival compound administered 30 mins prior irradiation measured after 30 days relative to control; assay type: functional; in short: as §1
[4] = Toxicity po dosed whole-body gamma-irradiated mouse compound administered 30 mins prior irradiation; assay type: organism-based; conditions: in vivo
Mus musculus [5] = assay: Antiradiation activity in po dosed whole-body gamma-irradiated mouse assessed as mouse survival compound administered 30 mins prior irradiation measured after 30 days relative to control; assay type: functional; in short: as §1
[6] = Toxicity ip dosed whole-body gamma-irradiated mouse compound administered 15 mins prior irradiation; assay type: organism-based; conditions: in vivo
Mus musculus [7] = assay: Protective index, ratio of LD50 for mouse to ED50 for antiradiation activity in ip dosed whole-body gamma-irradiated mouse
In short: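 After ip dosing and whole-body ¹³⁷Cs γ irradiation (141.5 rd/min), ED50 (dose for 50% survival) was estimated from log dose-probit survival plots. Protective index was approximated as approx LD50 (mg/kg) × 1.5 / ED50 (mg/kg).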

Mus musculus [8] = assay: Antiradiation activity in ip dosed whole-body gamma-irradiated mouse assessed as increase in mouse survival rate compound administered 15 mins prior irradiation; assay type: functional; conditions: light or radiation study; in short: as §1
Mus musculus [9] = assay: Antiradiation activity in po dosed whole-body gamma-irradiated mouse assessed as increase in mouse survival rate compound administered 30 mins prior irradiation; assay type: functional; conditions: light or radiation study, read-out: MED; in short: as §1
Mus musculus [10] = assay: Antiradiation activity in ip dosed whole-body gamma-irradiated mouse assessed as mouse survival compound administered 15 mins prior irradiation measured after 30 days relative to control; assay type: functional; in short: as §1

SMILES	LD50 at 0.5 h [1] [mg/kg]	minimal effective dose (Mus musculus [2]) [mg/kg]	Survival (Mus musculus [3]) [%]	LD50 at 0.5 h [4] [mg/kg]	Survival (Mus musculus [5]) [%]	LD50 at 0.25 h [6] [mg/kg]	PI (Mus musculus [7])	ED50 (Mus musculus [8]) [mg/kg]	minimal effective dose (Mus musculus [8]; read-out: MED) [mg/kg]	minimal effective dose (Mus musculus [9]) [mg/kg]	Survival (Mus musculus [10]) [%]
Br.NCC(N)CS (stereo unspecified)	800	200	20								
Cl.NCCCC[C@H](N)CS				450	50	88	13	10	25	75	80
